Experimental data reported in the array DNA melting data of Ke et al. (doi:10.1101/2024.01.08.574731).

Key:
[1] = folding enthalpy; higher = less favourable; fluorescence melt of hairpins on a sequencing array, two-state fit; conditions: sodium 0.088 M
Summary of the method: (§1)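 Cy3 signals were normalised both to pre-quench Cy3 and to control constructs. They came from library hairpins carrying annealed Cy3 and quencher oligos on a sequenced MiSeq flow cell, imaged in 50 mM Na-HEPES pH 8.0, 25 mM NaCl, in 2.5 °C steps up to 60 °C. Bootstrapped two-state fits gave melting temperature and folding enthalpy, and four replicates were combined by inverse variance. Fitted temperatures were then raised by 9.35 °C to match UV melts.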

[2] = melting temperature; fluorescence melt of hairpins on a sequencing array, two-state fit, raised by 9.35 °C to match UV melts; conditions: sodium 0.088 M
Summary of the method: as §1

Sequence	folding enthalpy [1] [kcal/mol]	Tm [2] [°C]
GTCAGGGGAAACCCCAAC ((..(((....)))..))	-11.7	28.3
GTCAGGGGAAACCCTAAC ((.((((....)))).))	-14.5	29.6
GTCAGTCGAAAGACGAC (((.(((....))))))	-32	53.1
GTCAGTGAAAACTGAC ((((((....))))))	-35.6	60.5
GTCAGTGGAAACACTGGC (.(((((....))))).)	-24.8	54.7
GTCATAGAAATATGAC ((((((....))))))	-30.2	45.6
GTCATCGAAAGATAGAC ((((((....))).)))	-24.6	39.7
GTCATCGAAAGATAGGAC ((((((....)))..)))	-15.7	30.9
GTCATCGAAAGATGGGAC ((((((....)))..)))	-14.4	34.1
GTCATCGAAAGATTGGAC ((((((....)))..)))	-17.7	30.9
GTCATGCCGAAAGGCGAC (((..(((....))))))	-12.3	41.3
GTCATGGAAACATGAC ((((((....))))))	-34.5	56.1
GTCATGGGAAACTATGGC (.(((.(....).))).)	-22.4	32.1
GTCATGTCGAAAGACGAC (((..(((....))))))	-14.8	38
GTCATTACGAAAGTAGAC (((..(((....))))))	-9.42	26.7
GTCATTCGAAAGAAGAC (((.(((....))))))	-16.5	33
GTCATTCGAAAGAAGGAC (((.(((....))).)))	-42.5	51.9
GTCCAAACGAAAGTTGAC (((..(((....))))))	-16.8	31.6
GTCCAAGGAAACTCGGAC ((((.((....)).))))	-30.6	38.8
GTCCAAGGAAACTTAGAC (((.(((....))).)))	-13.7	24.5
GTCCACGAAAGTGTAGAC ((((((....)))..)))	-20.1	38.9
GTCCACGCGAAAGCGGAC (((..(((....))))))	-12.9	45.8
GTCCAGGGAAACCCAGAC (((..((....))..)))	-17.4	31.4

Sequence	folding enthalpy [1] [kcal/mol]	Tm [2] [°C]
GTCCAGGGAAACCCGGAC ((((.((....)).))))	-36.1	51
GTCCAGGGAAACCTAGAC (((.(((....))).)))	-19	33.3
GTCCAGGGAAACTTGGGC (.(((.(....).))).)	-29	34.7
GTCCATCGAAAGATTGAC (((.(((....))).)))	-34.1	39.7
GTCCATGCGAAAGCAGAC (((..(((....))))))	-12.9	35.3
GTCCATGGAAACATAGAC (((.(((....))).)))	-17.3	30.1
GTCCCACGAAAGTGGAC (((.(((....))))))	-13.1	49.9
GTCCCCGAAAGGGCGGAC ((((((....)))..)))	-15.4	42.8
GTCCCCGAAAGGGGGAC ((((((....))).)))	-17.1	68.5
GTCCCCGAAAGGGTGAC ((((((....))).)))	-22.6	53.3
GTCCCCGGAAACGAGGAC ((((.((....)).))))	-32.1	48
GTCCCCGGAAACGGAGAC (((.(((....))).)))	-28	47.7
GTCCCGGGAAACCGGAAC ((.((((....)))).))	-14.9	44.4
GTCCCTACGAAAGTAGAC (((..(((....))))))	-9.91	25.9
GTCCCTCGAAAGAGTGAC (((.(((....))).)))	-31.9	45.3
GTCCCTGCGAAAGCAGAC (((..(((....))))))	-7.38	32.2
GTCCCTGGAAACAAGGAC ((((.((....)).))))	-20	34.7
GTCCCTGGAAACGGGGAC (((((.(....).)))))	-49	56.4
GTCCGACCGAAAGGTGAC (((..(((....))))))	-16.6	36.6
GTCCGACGAAAGTCAGAC (((.(((....))).)))	-23.5	50
GTCCGAGGAAACTCAGAC (((.(((....))).)))	-21.4	35.9
GTCCGAGGAAACTTGGAC ((((.((....)).))))	-29.9	51
GTCCGCACGAAAGTGGAC (((..(((....))))))	-19.6	47.1

Sequence	folding enthalpy [1] [kcal/mol]	Tm [2] [°C]
GTCCGCCCGAAAGGGGAC (((..(((....))))))	-18.7	47.3
GTCCGCCGAAAGGCCGAC (((.(((....))).)))	-20.5	49.2
GTCCGCGAAAGCGAAGAC ((((((....)))..)))	-17.4	45.4
GTCCGCGAAAGCGGCGAC ((((((....)))..)))	-10.7	67
GTCCGCGAAAGCGGGAC ((((((....))).)))	-12.4	63.5
GTCCGCGAAAGCGTGAC ((((((....))).)))	-19.8	58
GTCCGGAAACGGAC (((((....)))))	-28.2	67.4
GTCCGGCGAAAGCCGAC (((.(((....))))))	-9.75	49.1
GTCCGTCGAAAGACGAC (((.(((....))))))	-13.4	50.6
GTCCTCGAAAGAGGCGAC ((((((....)))..)))	-17	50.9
GTCCTCGAAAGAGGGGAC ((((((....)))..)))	-11.6	43.6
GTCCTCGGAAACAAGGAC (((((.(....).)))))	-25.8	39.3
GTCCTCGGAAACGAAGAC (((.(((....))).)))	-26	38
GTCCTCGGAAACGGGGAC ((((.((....)).))))	-45.3	55.7
GTCCTGGGAAACCAGGAC (((((((....)))))))	-36	66.7
GTCCTGGGAAACCGGGAC ((((.((....)).))))	-39.2	55.7
GTCCTGTCGAAAGACGAC (((..(((....))))))	-11.2	34.1
GTCCTTCCGAAAGGAGAC (((..(((....))))))	-11.4	28.1
GTCCTTCGAAAGAACGAC (((.(((....))).)))	-23.3	33.5
GTCCTTGCGAAAGCAGAC (((..(((....))))))	-12.3	32.3
GTCGAAGGAAACTCCGAC ((((.((....)).))))	-27.6	42.1
GTCGACCGAAAGGTGGAC (((.(((....))).)))	-42.1	56.1
GTCGACCGAAAGGTTGAC (((.(((....))).)))	-34.8	62.2

Sequence	folding enthalpy [1] [kcal/mol]	Tm [2] [°C]
GTCGACGAAAGTCCCGAC ((((((....)))..)))	-16.1	34
GTCGACGAAAGTCTCGAC ((((((....)))..)))	-18.3	41.8
GTCGACGAAAGTCTGAC ((((((....))).)))	-21.8	49.5
GTCGACGAAAGTCTTGAC ((((((....)))..)))	-15.4	36.2
GTCGACGGAAACACCGAC ((((..(....)..))))	-24.8	31.6
GTCGACGGAAACATCGAC (((((.(....).)))))	-39.8	46.3
GTCGACGGAAACGTTGGC (.(.(((....))).).)	-24.6	46.2
GTCGATCGAAAGATAGAC (((.(((....))).)))	-42.7	50.4
GTCGATGAAAATCGAC ((((((....))))))	-39.4	61.3
GTCGATGGAAACATCGAC (((((((....)))))))	-44.8	67.3
GTCGATGGAAACATCGGC (.(((((....))))).)	-42.2	56.1
GTCGATGGAAACATTGGC (.(.(((....))).).)	-29.2	35.1
GTCGATGGAAACGTCGAC (((((.(....).)))))	-37.6	54.8
GTCGCACGAAAGTGGGAC (((.(((....))).)))	-38.5	67.4
GTCGCACGAAAGTGTGAC (((.(((....))).)))	-42.4	67.4
GTCGCCGAAAGGCGAGAC ((((((....)))..)))	-7.32	51.8
GTCGCCGAAAGGCTCGAC ((((((....)))..)))	-13.2	39.1
GTCGCGGGAAACCGTGGC (.(.(((....))).).)	-28.5	50.3
GTCGCTTCGAAAGAAGAC (((..(((....))))))	-9.98	33.9
GTCGGACGAAAGTCGAC (((.(((....))))))	-28	56.9
GTCGGAGGAAACTCTGAC (((.(((....))).)))	-45.4	50
GTCGGATCGAAAGATGAC (((..(((....))))))	-16.7	31.7
